Test results as given in article PMC4028361 (Immunity, 2014).
Like-named read-outs stand apart in the source and are kept apart here.

Tests used:
human Vγ9Vδ2 T cells = assay type: cell-based
Procedure, shortened: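 Target HEK cells had endogenous BTN3A silenced by shRNA and were transiently re-transfected with BTN3A isoforms or position-351 mutants. Cells were pretreated 2 h at 37°C with anti-CD277 agonist mAb 20.1 or zoledronate, washed extensively, then cocultured 4 h at 37°C with polyclonal Vγ9Vδ2 T cells in complete RPMI with 10 μM monensin and labelled anti-CD107a. Cells were then stained for Vδ2 TCR and read by flow cytometry.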

[1] = target: extracellular domain of BTN3A1 (Homo sapiens, UniProt O00481); test: Isothermal titration calorimetry, pAg binding to BTN3A1 extracellular domain; conditions: ITC at multiple temperatures (25°C, 15°C); 100μM protein, 2mM cHDMAPP
Chain of extracellular domain of BTN3A1 (O00481 30-254 limits assumed): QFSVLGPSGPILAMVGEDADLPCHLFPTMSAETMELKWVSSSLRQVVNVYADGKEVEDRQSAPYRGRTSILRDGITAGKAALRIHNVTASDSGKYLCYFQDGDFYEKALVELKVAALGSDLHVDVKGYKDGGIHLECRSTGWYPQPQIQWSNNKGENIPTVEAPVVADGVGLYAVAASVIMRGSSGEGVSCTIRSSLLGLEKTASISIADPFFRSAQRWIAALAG

[2] = target: BTN3A1 B30.2 charge reversal mutant (H378D, K393D, R412E, R418E, R469E) (Homo sapiens, UniProt O00481, H408D/K423D/R442E/R448E/R499E); test: Isothermal titration calorimetry, B30.2 charge reversal mutant; assay type: binding; conditions: ITC; 25μM protein in cell, 500μM pAg in syringe
Chain of BTN3A1 B30.2 charge reversal mutant (H378D, K393D, R412E, R418E, R469E) (O00481 322-513 H408D/K423D/R442E/R448E/R499E): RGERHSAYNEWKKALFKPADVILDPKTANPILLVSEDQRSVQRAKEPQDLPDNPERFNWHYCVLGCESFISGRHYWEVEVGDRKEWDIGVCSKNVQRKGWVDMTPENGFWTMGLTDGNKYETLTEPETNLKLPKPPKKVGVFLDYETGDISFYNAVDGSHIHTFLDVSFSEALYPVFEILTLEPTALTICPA

[3] = target: G115 Vγ9Vδ2 TCR / BTN3A1 extracellular domain (Homo sapiens, UniProt O00481); assay type: binding; conditions: SPR; 1mM cHDMAPP co-injected
Chain of G115 Vγ9Vδ2 TCR / BTN3A1 extracellular domain (O00481 30-254): as the sequence (O00481 30-254 limits assumed) above
Procedure, shortened: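 G115 Vγ9Vδ2 TCR was C-terminally biotinylated and multimerized at a 60:1 ratio onto streptavidin-conjugated AmDex polymers. Serial dilutions from 1 ug/ml to 0.03125 ug/ml were injected over immobilized […] BTN3A1, with murine T22 protein also immobilized.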

| Compound | Vγ9Vδ2 T cell stimulation (CD107a) (human Vγ9Vδ2 T cells; BTN3A-silenced cells re-expressing BTN3A1_H351R) | Vγ9Vδ2 T cell stimulation (CD107a) (human Vγ9Vδ2 T cells; BTN3A-silenced cells re-expressing BTN3A3_R351H) | binding to the complete extracellular domain of BTN3A1 [1] | binding to B30.2 charge reversal mutant [2] | effect of co-injection on G115 AmDex TCR interaction with immobilized BTN3A1 [3] |
| --- | --- | --- | --- | --- | --- |
| O=P(O)(O)C(O)(Cn1ccnc1)P(=O)(O)O [zoledronate, Zoledronic acid monohydrate] | unable to mediate NBP induced stimulation | able to mediate NBP induced stimulation | – | – | – |
| C/C(=C\CCP(=O)(O)OP(=O)(O)O)CO [cHDMAPP, hydroxy-methyl-butyl-pyrophosphonate] | – | – | unable to detect binding | no detectable binding | did not alter observed interactions |
